Reference: ChEMBL document CHEMBL1152809, “Structure-activity relationships of orotidine-5'-monophosphate decarboxylase inhibitors as anticancer agents” (J Med Chem, 2009)
Active and inactive are the calls of the source. No cut-off for these calls is given here.

Tests used:
[1] = target: T1, Uridine 5'-monophosphate synthase (Homo sapiens) (UniProt P11172); experiment: (§1) Irreversible inhibition of human ODCase
T1 sequence (whole entry): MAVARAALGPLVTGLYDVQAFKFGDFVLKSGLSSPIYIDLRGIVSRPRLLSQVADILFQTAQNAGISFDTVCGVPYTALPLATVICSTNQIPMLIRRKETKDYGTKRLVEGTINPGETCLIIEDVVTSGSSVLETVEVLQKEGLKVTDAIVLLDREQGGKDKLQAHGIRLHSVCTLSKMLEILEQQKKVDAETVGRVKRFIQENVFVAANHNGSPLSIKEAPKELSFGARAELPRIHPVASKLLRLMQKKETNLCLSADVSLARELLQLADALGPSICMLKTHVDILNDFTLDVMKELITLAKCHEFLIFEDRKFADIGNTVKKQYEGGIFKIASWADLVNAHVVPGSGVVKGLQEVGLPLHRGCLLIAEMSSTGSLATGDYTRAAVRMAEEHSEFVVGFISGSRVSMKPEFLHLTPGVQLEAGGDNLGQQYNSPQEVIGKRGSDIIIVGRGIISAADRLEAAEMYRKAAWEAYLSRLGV

[2] = target: T2, Uridine 5'-monophosphate synthase (Homo sapiens, UniProt P11172); experiment: as §1
T2 sequence (P11172 whole entry): T1 sequence (whole entry)

[3] = target: Orotidine 5'-phosphate decarboxylase (Methanobacterium thermoautotrophicum, UniProt O26232); experiment: Reversible inhibition of Methanobacterium thermoautotrophicum ODCase; design: species or system Methanothermobacter thermautotrophicus
Outline: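 Inhibitor levels span 0-1.0 µM up to 0-4.0 mM depending on compound. Rates from heat flow fitted to a competitive model for Ki; experiments in triplicate.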

[4] = target: T2, Uridine 5'-monophosphate synthase; experiment: Reversible inhibition of human ODCase
Outline: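 Human ODCase at 60 nM in 50 mM Tris, 1 mM DTT, assayed by ITC at 37 °C. Enzyme mixed with inhibitor (stocks in 50 mM Tris pH 7.5) and the reaction started with OMP, 15 or 20 µM final. Inhibitor ranges from 0-1.0 µM up to 0-500 µM. Ki from direct fit of decarboxylation rates; triplicates.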

OVCAR-4 = experiment: Antitumor activity against human OVCAR4 cells after 3 days by WST1 assay; format: functional, cell-based; conditions: OVCAR-4, 72 h
Outline: (§2)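 Cell lines grown in Iscove's MDM with 5% FCS, 50 µM 2-mercaptoethanol, penicillin and streptomycin; suspension lines kept at 0.5-1.5 × 10^6 cells/mL, adherent lines subconfluent. Cells seeded in triplicate at 10^4 cells/100 µL. Compounds were dissolved in water and added immediately at 0 to 100 µM final. WST.1 read at 440 nm on day 3; IC50 taken from OD versus concentration plots.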

COLO 205 = experiment: Antitumor activity against human COLO205 cells after 3 days by WST1 assay; format: functional, cell-based; conditions: COLO 205, 72 h; outline: as §2
ML1 = experiment: Induction of apoptosis in human OCI-AML1 cells by […]/propidium iodide staining assay; format: functional, cell-based
Outline: (§3)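 Cells seeded in duplicate at 10^5 cells/mL; inhibitors added straight after seeding at 4 µM final, water in control wells. Cells harvested every 24 h, washed in PBS, stained with Annexin V/propidium iodide (1:200) and analysed by FACS; apoptotic cells scored as Annexin V+/PI-, necrotic as Annexin V+/PI+.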

PBMC = experiment: Cytotoxicity against human PBMC cells by WST1 assay; format: cell-based
Outline: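 Donor PBMCs isolated on Ficoll-Hypaque from blood diluted 1:1 in PBS, washed twice in PBS and stimulated with 3 µg/mL concanavalin A. Seeded in triplicate at 10^5 cells/100 µL; compounds in water added immediately, 0-100 µM final. WST.1 absorbance at 440 nm on day 3; IC50 from OD versus concentration plots.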

[5] = Cytotoxicity against human CCD-967 cells up to 4 uM after 3 days by WST1 assay; format: cell-based; conditions: ccd-967, 72 h
Outline: (§4)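 Cells grown in Iscove's MDM with 5% FCS, 50 µM 2-mercaptoethanol and antibiotics, kept subconfluent if adherent. Seeded in triplicate at 10^4 cells/100 µL with compounds (in water) added at once, 0 to 100 µM final. WST.1 formazan read at 440 nm on day 3; IC50 from OD versus concentration.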

Hs-578T [6] = experiment: Antitumor activity against human Hs 578T cells up to 4 uM after 3 days by WST1 assay; format: functional, cell-based; outline: as §2
T47D [7] = experiment: Antitumor activity against human T47D cells up to 4 uM after 3 days by WST1 assay; format: functional, cell-based; outline: as §2
SNB-19 [8] = experiment: Antitumor activity against human SNB19 cells up to 4 uM after 3 days by WST1 assay; format: functional, cell-based; outline: as §2
OCI-Ly7 = experiment: Induction of apoptosis in human OCI-LY7 cells 4 uM by […]/propidium iodide staining assay; format: functional, cell-based; outline: as §3
Homo sapiens = organism: Homo sapiens; experiment: Induction of apoptosis in human OCI-My 2 cells 4 uM by […]/propidium iodide staining assay; format: functional, cell-based; outline: as §3
[9] = Antitumor activity against human MDA468 cells after 3 days by WST1 assay; format: functional, cell-based; conditions: MDA-MB-468, 72 h; outline: as §2
[10] = Antitumor activity against human OCI-AML1 cells after 3 days by WST1 assay; format: functional, cell-based; conditions: ML1, 72 h; outline: as §2
OCI-AML2 = experiment: Antitumor activity against human OCI-AML2 cells after 3 days by WST1 assay; format: functional, cell-based; conditions: OCI-AML2, 72 h; outline: as §2
[11] = Antitumor activity against human OCI-LY7 cells after 3 days by WST1 assay; format: functional, cell-based; conditions: OCI-Ly7, 72 h; outline: as §2
[12] = Antitumor activity against human OCI-My 2 cells after 3 days by WST1 assay; format: functional, cell-based; conditions: 72 h; outline: as §2
[13] = Antitumor activity against human SKW3 cells after 3 days by WST1 assay; format: functional, cell-based; conditions: SKW3, 72 h; outline: as §2
MCF7 = experiment: Antitumor activity against human MCF7 cells after 3 days by WST1 assay; format: functional, cell-based; conditions: MCF7, 72 h; outline: as §2
[14] = Antitumor activity against human LOX cells after 3 days by WST1 assay; format: functional, cell-based; conditions: 72 h; outline: as §2
SKW3 = experiment: Induction of apoptosis in human SKW3 cells at 4 uM by annexin V/propidium iodide staining assay
[15] = Cytotoxicity against human CCD-967 cells up to 50 uM after 3 days by WST1 assay; format: cell-based; conditions: ccd-967, 72 h; outline: as §4
Hs-578T [16] = experiment: Antitumor activity against human Hs 578T cells up to 50 uM after 3 days by WST1 assay; format: functional, cell-based; outline: as §2
T47D [17] = experiment: Antitumor activity against human T47D cells up to 50 uM after 3 days by WST1 assay; format: functional, cell-based; outline: as §2
PC-3 = experiment: Antitumor activity against human PC3 cells up to 50 uM after 3 days by WST1 assay; format: functional, cell-based; outline: as §2
SNB-19 [18] = experiment: Antitumor activity against human SNB19 cells up to 50 uM after 3 days by WST1 assay; format: functional, cell-based; outline: as §2

Sequence of Orotidine 5'-phosphate decarboxylase (O26232 whole entry): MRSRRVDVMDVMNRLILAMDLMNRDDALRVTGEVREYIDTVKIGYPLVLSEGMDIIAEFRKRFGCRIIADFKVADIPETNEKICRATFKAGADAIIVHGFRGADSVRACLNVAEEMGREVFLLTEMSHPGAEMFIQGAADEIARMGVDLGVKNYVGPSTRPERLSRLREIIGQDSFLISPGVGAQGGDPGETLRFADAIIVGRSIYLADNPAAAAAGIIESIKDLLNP

Kinact [1] [h⁻¹] | Ki [2] [µM] | Ki [3] [µM] | Ki [4] [µM] | IC50 (OCI-AML2) [nM] | IC50 (MCF7) [µM] | Structure (SMILES) | Activity (ML1) | Activity (OCI-Ly7) | Activity (Homo sapiens) | IC50 [9] [nM] | IC50 [10] [nM] | IC50 [11] [nM] | IC50 [12] [nM] | IC50 [13] [nM] | IC50 [14] [nM] | Activity (SKW3) | other results
158 | 1.1 |  |  |  |  | O=c1[nH]c(=O)n([C@@H]2O[C@H](COP(=O)(O)O)[C@@H](O)[C@H]2O)c(I)c1F |  |  |  |  |  |  |  |  |  |  | 
 |  | 645 | 98 |  |  | O=c1[nH]c(=O)n([C@@H]2O[C@H](COP(=O)(O)O)[C@@H](O)[C@H]2O)cc1F |  |  |  |  |  |  |  |  |  |  | 

Further lines, the compound ahead of its results:

Structure (SMILES) | Kinact [1] [h⁻¹] | Ki [2] [µM] | Ki [3] [µM] | Ki [4] [µM] | IC50 (OCI-AML2) [nM] | IC50 (MCF7) [µM] | Activity (ML1) | Activity (OCI-Ly7) | Activity (Homo sapiens) | IC50 [9] [nM] | IC50 [10] [nM] | IC50 [11] [nM] | IC50 [12] [nM] | IC50 [13] [nM] | IC50 [14] [nM] | Activity (SKW3) | other results
Nc1c(F)c(=O)[nH]c(=O)n1[C@@H]1O[C@H](COP(=O)(O)O)[C@@H](O)[C@H]1O |  |  | 11.4 | 16.6 |  |  |  |  |  |  |  |  |  |  |  |  | 
[N-]=[N+]=Nc1c(F)c(=O)[nH]c(=O)n1[C@@H]1O[C@H](CO)[C@@H](O)[C@H]1O |  |  |  |  | 700 | 1 | Active | Active | Active | 1800 | 600 | 700 | 600 | 400 | 2300 | Active | IC50 (OVCAR-4): 1500 nM; IC50 (COLO 205): 3.8 µM; IC50 (PBMC): > 10 µM; Activity [5]: Not Active; Activity (Hs-578T [6]): inactive; Activity (T47D [7]): inactive; Activity (SNB-19 [8]): inactive
[N-]=[N+]=Nc1c(F)c(=O)[nH]c(=O)n1[C@@H]1O[C@H](COP(=O)(O)O)[C@@H](O)[C@H]1O | 41 | 18.2 | 0.36 |  |  |  |  |  |  |  |  |  |  |  |  |  | 
O=Cc1c(F)c(=O)[nH]c(=O)n1[C@@H]1O[C@H](CO)[C@@H](O)[C@H]1O |  |  |  |  | 700 | 23.7 | Active | Active | Active | 1900 | 300 | 600 | 400 | 300 | 400 | Active | Activity [15]: Not Active; Activity (Hs-578T [16]): inactive; Activity (T47D [17]): inactive; Activity (PC-3): inactive; Activity (SNB-19 [18]): inactive
